Test results: ChEMBL document CHEMBL5126593, “Design, Synthesis, and Biological Evaluation of a Novel Series of 4-Guanidinobenzoate Derivatives as Enteropeptidase Inhibitors with Low Systemic Exposure for the Treatment of Obesity” (J Med Chem, 2022)
Active and inactive are the calls of the source. The calls are words filed in the database; no cut-off is given here.

Columns and labels:
[1] = Oral bioavailability in non-fasted Sprague-Dawley rat plasma at 1 mg/kg administered as cassette dose by LC/MS/MS analysis; format: ADME, organism-based; settings: in vivo, BLD = below limit of detection
How it was run: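 Non-fasted SD rats given cassette oral dose of 1 mg/kg, suspended in 0.5% methylcellulose. Plasma obtained from collected blood; compound measured by LC–MS/MS.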

Rattus norvegicus [2] = assay: Anti-obesity activity in diet-induced obese F344/Jcl rat model assessed as increase in fecal protein output at 1 to 10 mg/kg, po measured on day 28; format: functional, organism-based; settings: dose 1-10 mg/kg, time 28.0 day
How it was run: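 Male DIO F344/Jcl rats on HFD D12451 (45 kcal % fat), n = 6 per group. Oral dosing at 1, 3 or 10 mg/kg in 0.5% methylcellulose vehicle for 4 weeks from 36 weeks of age. Fecal protein output measured; mean ± SD; statistics vs vehicle.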

Rattus norvegicus [3] = assay: Anti-obesity activity in diet-induced obese F344/Jcl rat model assessed as reduction in food intake at 1 to 10 mg/kg, po administered for 28 days; format: functional, organism-based; settings: dose 1-10 mg/kg, time 28.0 day
How it was run: (§1)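 Male DIO F344/Jcl rats fed HFD D12451 (45 kcal % fat, 20 kcal % protein, 35 kcal % carbohydrate) from six weeks of age. Oral dosing in 0.5% methylcellulose vehicle starts at 36 weeks of age and continues 4 weeks. Body weight recorded every 1–4 days. n = 6 per group; mean ± SD; Dunnett's t-test or one-tailed Williams' test vs vehicle.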

Rattus norvegicus [4] = assay: Anti-obesity activity in diet-induced obese F344/Jcl rat model assessed as body weight loss administered orally for 28 days measured every 4 days; format: functional, organism-based; settings: route po, time 4.0 weeks, DDE = dose-dependent effect; how it was run: as §1
[5] = Permeability of the compound at pH 7.4 by PAMPA; format: ADME; settings: read-out: permeability
[6] = Permeability of the compound at pH 5.0 by PAMPA; format: ADME; settings: read-out: permeability
[7] = target: Enteropeptidase (Homo sapiens) (UniProt P98073); assay: Inhibition of human recombinant Enteropeptidase assessed as inhibition based on initial velocity using 5FAM-Abu-Gly-Asp -Asp-Asp -Lys-Ile-Val-Gly-Gly-Lys-(CPQ2)-Lys-Lys-NH2 as substrate by fluorescence based plate reader method; settings: TDE = time-dependent effect
Enteropeptidase (Homo sapiens), sequence (P98073 2-784 limits assumed): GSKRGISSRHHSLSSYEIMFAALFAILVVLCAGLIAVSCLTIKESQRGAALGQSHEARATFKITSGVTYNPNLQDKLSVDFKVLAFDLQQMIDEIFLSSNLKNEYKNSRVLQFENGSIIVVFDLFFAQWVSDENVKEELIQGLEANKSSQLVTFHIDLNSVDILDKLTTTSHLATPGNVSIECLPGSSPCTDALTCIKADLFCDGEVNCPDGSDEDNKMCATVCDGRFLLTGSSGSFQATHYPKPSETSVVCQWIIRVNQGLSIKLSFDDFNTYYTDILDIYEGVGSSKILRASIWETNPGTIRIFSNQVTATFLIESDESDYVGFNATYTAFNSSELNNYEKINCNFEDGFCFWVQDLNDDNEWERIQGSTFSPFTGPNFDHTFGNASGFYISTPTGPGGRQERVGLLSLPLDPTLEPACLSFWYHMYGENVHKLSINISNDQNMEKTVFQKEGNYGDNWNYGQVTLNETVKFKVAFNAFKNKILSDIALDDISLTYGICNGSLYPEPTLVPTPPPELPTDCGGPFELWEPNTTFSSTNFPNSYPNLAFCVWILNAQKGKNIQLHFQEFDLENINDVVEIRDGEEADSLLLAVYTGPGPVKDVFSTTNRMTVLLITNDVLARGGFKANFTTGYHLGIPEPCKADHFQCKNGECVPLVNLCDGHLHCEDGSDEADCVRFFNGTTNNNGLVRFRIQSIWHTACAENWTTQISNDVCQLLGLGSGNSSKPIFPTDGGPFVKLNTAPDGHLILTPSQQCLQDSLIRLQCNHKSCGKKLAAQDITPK
Enteropeptidase (Homo sapiens), sequence (P98073 785-1019 limits assumed): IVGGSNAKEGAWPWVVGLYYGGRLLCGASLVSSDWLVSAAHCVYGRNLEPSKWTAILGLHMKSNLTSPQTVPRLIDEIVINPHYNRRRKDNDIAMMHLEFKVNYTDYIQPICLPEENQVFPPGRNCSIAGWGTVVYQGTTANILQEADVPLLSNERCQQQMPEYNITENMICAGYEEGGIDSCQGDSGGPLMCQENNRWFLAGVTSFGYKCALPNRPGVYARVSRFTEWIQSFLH
How it was run: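 Human recombinant enzyme prepared as a 24 mU/mL solution in 50 mM tricine pH 8.0, 0.01% Tween 20, 10 mM CaCl2. Compound in DMSO/buffer mixed with 2.1 μM substrate solution; enzyme added to start the reaction at room temperature. Fluorescence (ex 485/em 535 nm) read at 6 min. Inhibition taken relative to no-compound and no-enzyme controls. IC50 with 95% CI.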

[8] = Aqueous stability of the compound at pH 1.2 assessed as compound decomposition measured after 24 hrs by HPLC analysis; format: physicochemical; settings: aqueous solution, read-out: Drug degradation
How it was run: (§2)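 Compounds at 10 μg/mL in Japanese Pharmacopoeia 17th ed. disintegration-test fluids (first fluid pH 1.2, second fluid pH 6.8), with 10% DMSO if needed, held at 37 °C. HPLC run at start and at 24 h. Decomposition derived from peak areas as residual content.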

[9] = Aqueous stability of the compound at pH 6.8 assessed as compound decomposition measured after 24 hrs by HPLC analysis; format: physicochemical; settings: aqueous solution, read-out: Drug degradation; how it was run: as §2
[10] = Cmax in mouse plasma at 60 mg/kg, po; format: ADME, organism-based; parameters: dose 60 mg/kg, route po
[11] = Tmax in mouse plasma at 10 mg/kg, sc; format: ADME, organism-based
[12] = Cmax in mouse plasma at 10 mg/kg, sc; format: ADME, organism-based; parameters: dose 10 mg/kg, route sc
[13] = Tmax in mouse plasma at 60 mg/kg, po; format: ADME, organism-based
[14] = MRT in mouse plasma at 60 mg/kg, po; format: ADME, organism-based
[15] = MRT in mouse plasma at 10 mg/kg, sc; format: ADME, organism-based
Mus musculus = assay: In vivo inhibition of entero-peptidase in mouse assessed as increase in fecal protein content at 60 mg/kg, po; format: functional, organism-based
How it was run: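 HFD-fed male mice (D12079B diet, 14–21 weeks old) dosed orally at 60 mg/kg, with 0.5% methylcellulose as vehicle. Whole feces collected overnight and fecal protein output determined.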

| Structure (SMILES) | Papp [5] [×10⁻⁶ cm/s] | Papp [6] [×10⁻⁶ cm/s] | inhibition [7] | degraded at 24 h [8] [%] | degraded at 24 h [9] [%] | also measured |
| --- | --- | --- | --- | --- | --- | --- |
| N=C(N)Nc1ccc(C(=O)Oc2cccc(C3=NO[C@](CC(=O)O)(C(=O)O)C3)c2)cc1 | – | – | – | – | – | F [1]: Bld; Activity (Rattus norvegicus [2]): Active; Activity (Rattus norvegicus [3]): Active; Activity (Rattus norvegicus [4]): Dde |
| N=C(N)Nc1ccc(C(=O)Oc2ccc(CC(=O)NCC(=O)O)cc2)cc1.O=C(O)C(F)(F)F | 0.2 | 0.2 | Tde | – | – | – |
| N=C(N)Nc1ccc(C(=O)Oc2cccc(C(=O)N[C@@H](CC(=O)O)C(=O)O)c2)cc1 | – | – | – | 3.9 | 8.6 | – |
| CS(=O)(=O)O.N=C(N)Nc1ccc(C(=O)Oc2ccccc2)cc1 | < 0.2 | < 0.2 | Tde | – | – | – |

The next lines start with results.

| Papp [5] [×10⁻⁶ cm/s] | Papp [6] [×10⁻⁶ cm/s] | inhibition [7] | degraded at 24 h [8] [%] | degraded at 24 h [9] [%] | Structure (SMILES) | also measured |
| --- | --- | --- | --- | --- | --- | --- |
| – | – | – | 2.8 | 5.8 | N=C(N)Nc1ccc(C(=O)Oc2cccc(CC(=O)N[C@@H](CC(=O)O)C(=O)O)c2)cc1 | – |
| – | – | – | 2.5 | 5 | Cl.N=C(N)Nc1ccc(C(=O)Oc2ccc(CC(=O)N[C@@H](CC(=O)O)C(=O)O)cc2)cc1 | Cmax [10]: 1360 ng/mL; Tmax [11]: 0.5 h; Cmax [12]: 13400 ng/mL; Tmax [13]: 1.67 h; MRT [14]: 5.07 h; MRT [15]: 0.98 h; inhibition (Mus musculus): Active |
